Test results taken from paper PMC6039304 (International Journal for Parasitology: Drugs and Drug …, 2018).
Read-outs that look alike come from different tables or passages of the source.

Columns and labels:
[1] = system: L. infantum promastigotes; assay: antileishmanial activity in promastigote cultures; format: cell-based, Leishmania infantum; details: 24 h, read-out: Promastigotes IC50
Method in brief: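 The L. infantum field strain came from an infected dog spleen and was grown at 26 °C in RPMI with 10% heat-inactivated FBS and 2% penicillin/streptomycin. Promastigotes at 10^6/ml were incubated with serial dilutions of test compound for 24 h at 26 °C. Cells were then resuspended in PBS, stained with 12 μM propidium iodide and analysed by flow cytometry. IC50 is the concentration killing 50% of parasites.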

human RBCs = assay: hemolytic potential on red blood cells; format: cell-based; details: for Hemolysis HC50 / HC50 fold higher than that of HePC: human RBCs; for Hemolysis HC50: 1 h, 37 °C, 50% of maximum hemolysis with water; for % hemolysis: at 100 μM of each compound
Method in brief: (§1)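 EDTA-anticoagulated blood from healthy volunteers was spun at 900 g for 10 min and the red cells washed three times in PBS. Cells were mixed 1:1 (v/v) with serial dilutions of test compound prepared in PBS, incubated 1 h at 37 °C, and centrifuged. Supernatant absorbance was read at 550 nm, with water-lysed cells as 100% hemolysis. HC50 was derived as for IC50. Combinations used the alkylphosphocholine at 15 or 25 μM plus peptaibol at 5 or 2 μM.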

[2] = hemolytic potential on red blood cells; format: cell-based, human; details: human, red blood cells from EDTA-preserved peripheral blood
Method in brief: as §1

THP-1 monocytes = assay: cytotoxicity in THP-1 monocytes; format: cell-based, human; details: for CC50: read-out: Cytotoxicity CC50, THP-1 monocytes
Method in brief: (§2)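 THP-1 monocytes, maintained at 37 °C and 5% CO2 in RPMI with FBS and antibiotics, were seeded at 10^6/ml. They were incubated 24 h with serial dilutions of test compounds or combinations, resuspended in PBS, stained with 12 μM propidium iodide and counted by flow cytometry. CC50 is the concentration giving 50% of maximum cytotoxicity. Single-point combination tests used the alkylphosphocholine at 15 or 25 μM with peptaibol at 5 or 2 μM.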

[3] = cytotoxicity in THP-1 monocytes; format: cell-based, human; details: human, THP-1 monocytes
Method in brief: as §2

[4] = in humans; cited from earlier work
[5] = system: L. infantum promastigotes; assay: ROS production in promastigotes; format: cell-based, Leishmania infantum; details: compounds at IC50; 1 h, 3 h, 6 h
[6] = system: L. infantum promastigotes; assay: viability of promastigotes at early stages of treatment; format: cell-based, Leishmania infantum; details: 6 h, compound at IC50
Method in brief: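 Promastigotes (5 × 10^5/ml) were incubated 6 h with test compounds or combinations at their IC50 values. Propidium iodide was added at 12 μM and samples were run immediately by flow cytometry (≥10^4 cells). The value is % PI-stained promastigotes relative to control, mean ± SEM of at least 3 experiments.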

intracellular L.infantum = format: cell-based, Leishmania infantum; details: for IC50: read-out: Intracellular amastigotes IC50
Method in brief: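 THP-1 cells were differentiated with 1 μM retinoic acid for 72 h, then infected overnight at 1:4 cell:parasite. Infected cells were purified on Histopaque 1077 (1300g, 20 min) and exposed 24 h (37 °C, 5% CO2) to serial dilutions. Infection was scored by counting % infected cells in Giemsa-stained cytospins. For combinations, peptaibol was held at 5 or 2 μM while alkylphosphocholine was varied (15–0.2 or 25–0.2 μM). CI came from linear isoboles; SI = CC50/intracellular IC50.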

[7] = system: L. infantum promastigotes; assay: mitochondrial membrane polarization in promastigotes; format: cell-based, Leishmania infantum; details: for ΔΨm dissipation: at 6 h, relative to control, compound alone
Method in brief: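 Promastigotes (5 × 10^5/ml) were treated with test compounds or combinations at their IC50 values for 1, 3 or 6 h, then stained with 0.1 μM MitoTracker Red CMXRos for 30 min. Flow cytometry (488 nm laser, ≥10^4 cells, debris and autofluorescence excluded) scored the % of cells fluorescing above 10^2 (log scale) at 630 nm, relative to untreated control. Data came from at least 3 experiments.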

[8] = system: L. infantum promastigotes; assay: morphological changes in promastigotes; format: cell-based, Leishmania infantum; details: 6 h, 26 °C, at IC50; scanning electron microscopy
trypanosomiasis = details: mouse model; ref Kumar et al., 1991; cited from earlier work
[9] = single compound, intracellular amastigote in THP-1 monocytes, 24 h

Molecule: CCCCCCCCCCCCCCCCOP(=O)([O-])OCC[N+](C)(C)C [HePC, hexadecylphosphocholine, reference compound]
- IC50 ([1]; Leishmania infantum): 8.2 ± 0.7 µM
- Hemolysis HC50 (human RBCs): 38.3 ± 2.8 µM
- hemolysis at 1 h, 100 µM [2]: 96.1%
- % PI-stained THP-1 cells (THP-1 monocytes; 15 μM HePC or 25 μM TC52, alone or combined with 5 μM AAM or 2 μM SZ, 24 h): 27.6%
- CC50 at 24 h [3]: 28.6 ± 2.5 µM
- half-life [4]: 100 to 200 h
- ROS production in promastigotes [5]: low levels of ROS
- PI-stained promastigotes [6]: 5.5%
- IC50 (intracellular L.infantum; Leishmania infantum, THP-1, 24 h): 1.8 ± 0.5 µM
- Selectivity Index (SI), CC50/IC50 against the intracellular form (intracellular L.infantum; THP-1 CC50 / intracellular amastigote IC50): 15.8
- mitochondrial transmembrane potential (MitoTracker retention) ([7]; compounds at IC50, 1 h, 3 h, 6 h): significantly induce accumulation of MitoTracker above the control levels
- morphological alterations of promastigotes [8]: did not seem to affect noticeably the morphology

Molecule: antiamoebin [AAM]
- IC50 ([1]; 26 °C): 8.7 ± 0.1 µM
- % hemolysis (human RBCs): 52.9%
- HC50 fold higher than that of HePC (human RBCs): 2.5 fold
- Hemolysis HC50 (human RBCs): 94.6 ± 2.6 µM
- fold less cytotoxic than HePC (THP-1 monocytes; THP-1 CC50 ratio): 1.4 fold
- fold less cytotoxic than SZ (THP-1 monocytes; THP-1 CC50 ratio): about 1.8 fold
- CC50 (THP-1 monocytes; 24 h): 40.3 ± 3.2 µM
- trypanocidal activity (trypanosomiasis): exhibits trypanocidal activity
- ROS production in promastigotes [5]: moderate levels of ROS
- IC50 (intracellular L.infantum; [9]): 7.5 ± 0.2 µM
- ΔΨm dissipation [7]: 75%
- morphological alterations of promastigotes [8]: caused damage to the plasma membrane and altered flagellar morphology

Molecule: suzukacillin A [SZ]
- IC50 ([1]; 26 °C): 8.2 ± 0.1 µM
- % hemolysis (human RBCs): 96.6%
- HC50 fold higher than that of HePC (human RBCs): 1.7 fold
- Hemolysis HC50 (human RBCs): 66.9 ± 2.2 µM
- CC50 (THP-1 monocytes; 24 h): 22.5 ± 3.2 µM
- ROS production in promastigotes [5]: moderate levels of ROS
- IC50 (intracellular L.infantum; [9]): 7.6 ± 1.2 µM
- ΔΨm dissipation [7]: 30%
